{"source": "paper PMC4306484", "about": "(ACS Chemical Neuroscience, 2014)", "key": {"rat mGlu8 [1]": {"target": "T1, rat mGlu8 (Rattus norvegicus, UniProt P70579)", "T1 sequence (P70579 34-908)": "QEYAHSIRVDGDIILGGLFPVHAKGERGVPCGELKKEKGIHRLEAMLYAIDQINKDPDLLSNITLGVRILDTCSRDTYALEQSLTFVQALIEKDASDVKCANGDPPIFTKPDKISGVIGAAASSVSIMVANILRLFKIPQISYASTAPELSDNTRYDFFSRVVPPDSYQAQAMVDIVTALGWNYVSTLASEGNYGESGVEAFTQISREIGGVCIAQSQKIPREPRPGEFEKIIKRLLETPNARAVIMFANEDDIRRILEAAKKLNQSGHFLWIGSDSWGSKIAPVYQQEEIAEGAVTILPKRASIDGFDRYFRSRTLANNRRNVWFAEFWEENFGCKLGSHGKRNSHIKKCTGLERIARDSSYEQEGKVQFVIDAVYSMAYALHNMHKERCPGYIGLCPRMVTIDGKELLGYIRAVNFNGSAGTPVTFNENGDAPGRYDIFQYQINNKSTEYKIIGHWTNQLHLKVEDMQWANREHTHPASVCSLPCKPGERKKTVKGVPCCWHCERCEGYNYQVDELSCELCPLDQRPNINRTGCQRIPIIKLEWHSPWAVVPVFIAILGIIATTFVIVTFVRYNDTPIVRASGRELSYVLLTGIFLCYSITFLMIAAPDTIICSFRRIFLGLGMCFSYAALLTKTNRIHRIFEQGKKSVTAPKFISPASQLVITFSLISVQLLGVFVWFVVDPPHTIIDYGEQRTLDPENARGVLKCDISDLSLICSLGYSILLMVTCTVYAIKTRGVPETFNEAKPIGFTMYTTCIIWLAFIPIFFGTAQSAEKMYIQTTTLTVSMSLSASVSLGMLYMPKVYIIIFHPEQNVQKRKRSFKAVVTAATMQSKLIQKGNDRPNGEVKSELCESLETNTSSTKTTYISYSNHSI", "test": "Thallium flux assay, HEK293 cells expressing rat mGlu8 and GIRK1/2 channels", "format": "cell-based"}, "human mGlu4": {"target": "human mGlu4 (Homo sapiens, UniProt Q14833)", "sequence (Q14833 33-912)": "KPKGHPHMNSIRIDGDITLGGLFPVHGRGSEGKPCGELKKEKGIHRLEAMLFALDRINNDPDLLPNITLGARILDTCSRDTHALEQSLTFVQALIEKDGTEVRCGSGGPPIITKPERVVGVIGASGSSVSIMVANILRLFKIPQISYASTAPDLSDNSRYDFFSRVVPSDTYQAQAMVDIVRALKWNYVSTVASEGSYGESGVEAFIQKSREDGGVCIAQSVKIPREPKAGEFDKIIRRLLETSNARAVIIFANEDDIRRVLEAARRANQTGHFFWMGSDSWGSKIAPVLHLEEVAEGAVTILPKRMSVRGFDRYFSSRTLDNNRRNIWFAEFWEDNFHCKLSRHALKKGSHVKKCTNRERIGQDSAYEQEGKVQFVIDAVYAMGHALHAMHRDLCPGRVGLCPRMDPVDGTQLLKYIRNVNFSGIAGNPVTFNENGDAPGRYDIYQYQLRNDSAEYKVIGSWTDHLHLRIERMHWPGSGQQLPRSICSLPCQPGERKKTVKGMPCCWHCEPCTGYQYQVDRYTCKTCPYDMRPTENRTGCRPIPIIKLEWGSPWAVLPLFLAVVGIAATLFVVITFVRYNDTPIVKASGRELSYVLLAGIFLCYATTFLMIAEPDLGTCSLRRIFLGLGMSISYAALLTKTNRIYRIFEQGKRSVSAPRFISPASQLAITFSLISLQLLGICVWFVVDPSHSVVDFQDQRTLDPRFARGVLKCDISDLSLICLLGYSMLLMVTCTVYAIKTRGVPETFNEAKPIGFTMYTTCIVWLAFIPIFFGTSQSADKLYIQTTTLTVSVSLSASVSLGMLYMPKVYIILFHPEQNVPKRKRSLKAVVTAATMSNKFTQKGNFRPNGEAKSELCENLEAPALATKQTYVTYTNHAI", "test": "Calcium mobilization assay, human mGlu4/Gqi5/CHO cells", "format": "cell-based", "conditions": "for Kb / log α (affinity cooperativity) / log β (efficacy cooperativity) / α / β: calcium assay"}, "rat mGlu7": {"target": "rat mGlu7 (Rattus norvegicus, UniProt P35400)", "sequence (P35400 35-915)": "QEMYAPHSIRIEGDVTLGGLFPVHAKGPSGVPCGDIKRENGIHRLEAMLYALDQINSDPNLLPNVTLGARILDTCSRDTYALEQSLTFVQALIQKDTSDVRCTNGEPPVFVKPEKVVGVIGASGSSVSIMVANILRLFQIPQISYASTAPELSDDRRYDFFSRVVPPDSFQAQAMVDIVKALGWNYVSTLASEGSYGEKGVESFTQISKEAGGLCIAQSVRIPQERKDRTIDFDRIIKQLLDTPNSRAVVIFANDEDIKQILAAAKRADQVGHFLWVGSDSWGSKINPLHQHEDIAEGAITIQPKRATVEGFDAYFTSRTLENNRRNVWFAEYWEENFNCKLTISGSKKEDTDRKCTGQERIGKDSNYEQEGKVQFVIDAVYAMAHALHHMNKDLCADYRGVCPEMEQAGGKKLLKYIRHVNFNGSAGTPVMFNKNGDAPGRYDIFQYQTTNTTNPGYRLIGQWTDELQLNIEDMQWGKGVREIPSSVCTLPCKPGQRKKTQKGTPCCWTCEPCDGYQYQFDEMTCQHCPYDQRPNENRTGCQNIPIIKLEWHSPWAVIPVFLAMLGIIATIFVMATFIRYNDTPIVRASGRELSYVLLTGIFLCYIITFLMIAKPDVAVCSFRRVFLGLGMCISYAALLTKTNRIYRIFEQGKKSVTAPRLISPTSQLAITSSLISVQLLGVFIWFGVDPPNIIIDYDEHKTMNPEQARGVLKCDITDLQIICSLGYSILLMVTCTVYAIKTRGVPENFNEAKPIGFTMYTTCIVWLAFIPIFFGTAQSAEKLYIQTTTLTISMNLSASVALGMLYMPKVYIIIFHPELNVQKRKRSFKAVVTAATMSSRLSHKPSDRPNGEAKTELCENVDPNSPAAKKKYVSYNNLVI", "test": "Calcium mobilization assay, rat mGlu7/Gα15/HEK cells", "format": "cell-based", "conditions": "for Kb / log α (affinity cooperativity) / log β (efficacy cooperativity) / log τB / α / β / τB: calcium assay"}, "rat mGlu8 [2]": {"target": "T1, rat mGlu8", "test": "Calcium mobilization assay, rat mGlu8/Gα15/HEK cells", "format": "cell-based", "conditions": "for Kb / log α (affinity cooperativity) / log β (efficacy cooperativity) / log τB / α / β / τB: calcium assay"}, "rat mGlu2": {"target": "rat mGlu2 (Rattus norvegicus, UniProt P31421)", "sequence (P31421 19-872)": "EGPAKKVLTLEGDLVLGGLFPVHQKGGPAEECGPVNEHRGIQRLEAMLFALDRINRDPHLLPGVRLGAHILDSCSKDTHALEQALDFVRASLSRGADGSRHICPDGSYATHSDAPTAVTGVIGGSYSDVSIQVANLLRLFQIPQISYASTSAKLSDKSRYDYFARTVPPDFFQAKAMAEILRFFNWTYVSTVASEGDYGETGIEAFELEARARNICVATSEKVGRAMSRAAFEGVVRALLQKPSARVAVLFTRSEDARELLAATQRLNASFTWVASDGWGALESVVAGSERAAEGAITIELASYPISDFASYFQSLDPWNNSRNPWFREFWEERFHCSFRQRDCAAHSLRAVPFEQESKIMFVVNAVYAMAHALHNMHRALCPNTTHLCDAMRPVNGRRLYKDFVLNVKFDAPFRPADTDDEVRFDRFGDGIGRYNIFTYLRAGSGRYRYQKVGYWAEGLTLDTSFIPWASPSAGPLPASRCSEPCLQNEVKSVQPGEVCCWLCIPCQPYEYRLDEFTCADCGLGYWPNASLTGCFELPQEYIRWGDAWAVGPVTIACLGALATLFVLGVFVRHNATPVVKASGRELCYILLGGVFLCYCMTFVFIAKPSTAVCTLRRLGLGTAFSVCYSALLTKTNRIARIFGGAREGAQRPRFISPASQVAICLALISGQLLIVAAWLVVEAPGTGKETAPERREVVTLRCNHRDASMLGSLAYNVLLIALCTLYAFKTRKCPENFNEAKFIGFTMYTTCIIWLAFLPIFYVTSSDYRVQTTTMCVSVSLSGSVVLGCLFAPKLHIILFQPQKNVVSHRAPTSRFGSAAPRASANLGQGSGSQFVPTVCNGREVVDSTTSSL", "test": "Fold-shift assay in rat mGlu2/Gα15-expressing cells", "format": "cell-based", "conditions": "listed as VU0155094"}, "SC-CA1 synapse": {"system": "SC-CA1 synapse", "test": "Extracellular field potential recordings", "set-up": "species or system C57BL6/J mice", "conditions": "for effect on fEPSP slope: agonist alone: 3 μM LSP1-2111, 1 μM DCPG or 30 μM LSP4-2022", "summary_of_the_method": "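Coronal hippocampal slices (400 μm) from six-week-old male mice anesthetized with isoflurane, cut in ice-cold sucrose solution. Slices recovered in NMDG-HEPES (15 min, 32 °C), then in ACSF (≥1 h, RT), and were perfused with 32 °C ACSF. CA1 stratum radiatum recordings used paired pulses (100 μs, 20 ms apart, 0.05 Hz). After 10 min baseline, drugs in ACSF were given for 5 or 10 min; PAM was preapplied 5 min, then coapplied with agonist. Slopes from three sweeps were averaged and normalized to predrug baseline. Paired-pulse ratio was second/first slope. N = 3–4; mean ± SEM.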"}, "mGlu4": {"target": "mGlu4 (Rattus norvegicus, UniProt P31423)", "sequence (P31423 33-912)": "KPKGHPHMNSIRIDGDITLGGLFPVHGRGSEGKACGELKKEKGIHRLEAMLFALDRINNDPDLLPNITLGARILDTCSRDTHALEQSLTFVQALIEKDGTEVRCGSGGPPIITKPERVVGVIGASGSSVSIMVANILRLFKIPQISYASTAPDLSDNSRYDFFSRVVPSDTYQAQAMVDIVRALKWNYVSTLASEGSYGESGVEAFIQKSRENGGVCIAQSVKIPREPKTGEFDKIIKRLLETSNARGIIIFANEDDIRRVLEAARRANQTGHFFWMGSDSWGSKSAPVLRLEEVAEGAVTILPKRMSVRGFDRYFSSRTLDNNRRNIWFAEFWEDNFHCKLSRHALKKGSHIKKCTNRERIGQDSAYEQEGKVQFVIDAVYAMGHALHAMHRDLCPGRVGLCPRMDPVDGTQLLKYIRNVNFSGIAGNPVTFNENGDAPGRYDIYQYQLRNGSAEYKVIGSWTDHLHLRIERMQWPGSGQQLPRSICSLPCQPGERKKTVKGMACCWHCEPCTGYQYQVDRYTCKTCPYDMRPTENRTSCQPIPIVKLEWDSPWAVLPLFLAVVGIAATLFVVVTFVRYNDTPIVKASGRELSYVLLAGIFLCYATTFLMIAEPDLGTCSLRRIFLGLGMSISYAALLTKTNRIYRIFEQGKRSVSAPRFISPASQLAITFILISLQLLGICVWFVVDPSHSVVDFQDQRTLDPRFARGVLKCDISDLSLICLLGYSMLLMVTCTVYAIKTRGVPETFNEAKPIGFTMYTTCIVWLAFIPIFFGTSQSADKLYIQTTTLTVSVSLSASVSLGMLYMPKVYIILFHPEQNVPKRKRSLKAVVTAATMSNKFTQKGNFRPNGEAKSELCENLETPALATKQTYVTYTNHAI", "test": "Thallium flux assay, cells expressing mGlu4 and GIRK1/2", "format": "cell-based", "conditions": "GIRK assay"}}, "note": "Marks after values point to notes of the source that are not given here."}
{"molecule": "COC(=O)c1ccc(-n2c(C)cc(C(=O)CSc3ccc(NC(C)=O)cc3)c2C)cc1", "note": "[Compound 1, methyl 4-(3-(2-((4-acetamidophenyl)thio)acetyl)-2,5-dimethyl-1H-pyrrol-1-yl)benzoate]", "values": [{"measurement": "EC50", "setting": "rat mGlu8 [1]", "result": 1.62, "unit": "µM"}, {"measurement": "agonist activity in the absence of glutamate", "setting": "rat mGlu8 [1]", "result": "did not exhibit agonist activity"}, {"measurement": "Kb", "setting": "human mGlu4; KB, agonist Glu", "result": 13.3, "unit": "µM"}, {"measurement": "Kb", "setting": "human mGlu4; KB, agonist L-AP4", "result": 13.2, "unit": "µM"}, {"measurement": "Kb", "setting": "human mGlu4; KB, agonist LSP4-2022", "result": 10.6, "unit": "µM"}, {"measurement": "log α (affinity cooperativity)", "setting": "human mGlu4; agonist Glu", "result": "0.28 ± 0.07"}, {"measurement": "log β (efficacy cooperativity)", "setting": "human mGlu4; agonist Glu", "result": "0.16 ± 0.08 ^f ^h"}, {"measurement": "α", "setting": "human mGlu4; agonist Glu", "result": 1.9}, {"measurement": "β", "setting": "human mGlu4; agonist Glu", "result": 1.4}, {"measurement": "log α (affinity cooperativity)", "setting": "human mGlu4; agonist L-AP4", "result": "–0.15 ± 0.30 ^k"}, {"measurement": "log β (efficacy cooperativity)", "setting": "human mGlu4; agonist L-AP4", "result": "0.67 ± 0.27 ^f ^i"}, {"measurement": "α", "setting": "human mGlu4; agonist L-AP4", "result": 0.71}, {"measurement": "β", "setting": "human mGlu4; agonist L-AP4", "result": 4.7}, {"measurement": "log α (affinity cooperativity)", "setting": "human mGlu4; agonist LSP4-2022", "result": "0.17 ± 0.13 ^l"}, {"measurement": "log β (efficacy cooperativity)", "setting": "human mGlu4; agonist LSP4-2022", "result": "0.33 ± 0.07 ^j"}, {"measurement": "α", "setting": "human mGlu4; agonist LSP4-2022", "result": 1.5}, {"measurement": "β", "setting": "human mGlu4; agonist LSP4-2022", "result": 2.1}, {"measurement": "Kb", "setting": "human mGlu4; pKB, agonist L-AP4, eq 2", "result": 13.2, "unit": "µM"}, {"measurement": "Kb", "setting": "rat mGlu7; KB, agonist LSP4-2022", "result": 8, "unit": "µM"}, {"measurement": "fold greater modulator affinity with L-AP4 than with glutamate as agonist", "setting": "rat mGlu7; calcium", "result": 4, "unit": "fold"}, {"measurement": "log α (affinity cooperativity)", "setting": "rat mGlu7; agonist Glu", "result": "0.58 ± 0.13"}, {"measurement": "log β (efficacy cooperativity)", "setting": "rat mGlu7; agonist Glu", "result": "0.68 ± 0.12 ^g ^h"}, {"measurement": "log τB", "setting": "rat mGlu7; agonist Glu", "result": "–0.17 ± 0.03"}, {"measurement": "α", "setting": "rat mGlu7; agonist Glu", "result": 3.8}, {"measurement": "β", "setting": "rat mGlu7; agonist Glu", "result": 4.8}, {"measurement": "τB", "setting": "rat mGlu7; agonist Glu", "result": 0.81}, {"measurement": "log α (affinity cooperativity)", "setting": "rat mGlu7; agonist L-AP4", "result": "0.39 ± 0.21"}, {"measurement": "log β (efficacy cooperativity)", "setting": "rat mGlu7; agonist L-AP4", "result": "0.07 ± 0.03 ^g ^i"}, {"measurement": "log τB", "setting": "rat mGlu7; agonist L-AP4", "result": "–0.09 ± 0.04"}, {"measurement": "α", "setting": "rat mGlu7; agonist L-AP4", "result": 2.4}, {"measurement": "β", "setting": "rat mGlu7; agonist L-AP4", "result": 1.2}, {"measurement": "log α (affinity cooperativity)", "setting": "rat mGlu7; agonist LSP4-2022", "result": "0.82 ± 0.26 ^l"}, {"measurement": "log β (efficacy cooperativity)", "setting": "rat mGlu7; agonist LSP4-2022", "result": "–0.10 ± 0.10 ^g ^j"}, {"measurement": "log τB", "setting": "rat mGlu7; agonist LSP4-2022", "result": "–0.22 ± 0.06"}, {"measurement": "α", "setting": "rat mGlu7; agonist LSP4-2022", "result": 6.6}, {"measurement": "β", "setting": "rat mGlu7; agonist LSP4-2022", "result": 0.8}, {"measurement": "τB", "setting": "rat mGlu7; agonist LSP4-2022", "result": 0.61}, {"measurement": "Kb", "setting": "rat mGlu7; pKB, agonist Glu, eq 2", "result": 17, "unit": "µM"}, {"measurement": "Kb", "setting": "rat mGlu7; pKB, agonist L-AP4, eq 2", "result": 4.17, "unit": "µM"}, {"measurement": "Kb", "setting": "rat mGlu8 [2]; agonist Glu", "result": 8.6, "unit": "µM"}, {"measurement": "Kb", "setting": "rat mGlu8 [2]; agonist L-AP4", "result": 14.7, "unit": "µM"}, {"measurement": "Kb", "setting": "rat mGlu8 [2]; agonist LSP4-2022", "result": 14, "unit": "µM"}, {"measurement": "log α (affinity cooperativity)", "setting": "rat mGlu8 [2]; agonist Glu", "result": "0.61 ± 0.39"}, {"measurement": "log β (efficacy cooperativity)", "setting": "rat mGlu8 [2]; agonist Glu", "result": "0.08 ± 0.02 ^h"}, {"measurement": "log τB", "setting": "rat mGlu8 [2]; agonist Glu", "result": "–0.12 ± 0.03"}, {"measurement": "α", "setting": "rat mGlu8 [2]; agonist Glu", "result": 4.1}, {"measurement": "β", "setting": "rat mGlu8 [2]; agonist Glu", "result": 1.2}, {"measurement": "τB", "setting": "rat mGlu8 [2]; agonist Glu", "result": 0.75}, {"measurement": "log α (affinity cooperativity)", "setting": "rat mGlu8 [2]; agonist L-AP4", "result": "0.92 ± 0.08 ^k"}, {"measurement": "log β (efficacy cooperativity)", "setting": "rat mGlu8 [2]; agonist L-AP4", "result": "0.05 ± 0.03 ^i"}, {"measurement": "log τB", "setting": "rat mGlu8 [2]; agonist L-AP4", "result": "–0.14 ± 0.04"}, {"measurement": "α", "setting": "rat mGlu8 [2]; agonist L-AP4", "result": 8.3}, {"measurement": "β", "setting": "rat mGlu8 [2]; agonist L-AP4", "result": 1.1}, {"measurement": "τB", "setting": "rat mGlu8 [2]; agonist L-AP4", "result": 0.73}, {"measurement": "log α (affinity cooperativity)", "setting": "rat mGlu8 [2]; agonist LSP4-2022", "result": "0.93 ± 0.06 ^l"}, {"measurement": "log β (efficacy cooperativity)", "setting": "rat mGlu8 [2]; agonist LSP4-2022", "result": "0.05 ± 0.06 ^j"}, {"measurement": "log τB", "setting": "rat mGlu8 [2]; agonist LSP4-2022", "result": "–0.10 ± 0.06"}, {"measurement": "α", "setting": "rat mGlu8 [2]; agonist LSP4-2022", "result": 8.6}, {"measurement": "β", "setting": "rat mGlu8 [2]; agonist LSP4-2022", "result": 1.1}, {"measurement": "τB", "setting": "rat mGlu8 [2]; agonist LSP4-2022", "result": 0.80}, {"measurement": "shift of glutamate concentration-response (PAM or NAM activity) at mGlu2", "setting": "rat mGlu2", "result": "inactive"}, {"measurement": "effect on paired-pulse ratio", "setting": "SC-CA1 synapse; PAM and LSP4-2022 applied together", "result": "increases the paired-pulse ratio"}]}
{"molecule": "O=C(Nc1ccc(Oc2ccc(Cl)cn2)c(Cl)c1)c1ccccn1", "note": "[Compound 20, N-(3-chloro-4-((5-chloropyridin-2-yl)oxy)phenyl)picolinamide]", "values": [{"measurement": "log αβ (combined cooperativity)", "setting": "mGlu4; agonist Glu", "result": "0.54 ± 0.06 ^i"}, {"measurement": "αβ", "setting": "mGlu4; agonist Glu", "result": 3.5}, {"measurement": "log αβ (combined cooperativity)", "setting": "mGlu4; agonist L-AP4", "result": "0.58 ± 0.04 ^j"}, {"measurement": "αβ", "setting": "mGlu4; agonist L-AP4", "result": 3.8}, {"measurement": "log αβ (combined cooperativity)", "setting": "mGlu4; agonist LSP4-2022", "result": "0.54 ± 0.003 ^k"}, {"measurement": "αβ", "setting": "mGlu4; agonist LSP4-2022", "result": 3.5}, {"measurement": "Kb", "setting": "mGlu4; agonist Glu", "result": 0.306, "unit": "µM"}, {"measurement": "Kb", "setting": "mGlu4; agonist L-AP4", "result": 0.304, "unit": "µM"}, {"measurement": "Kb", "setting": "mGlu4; agonist LSP4-2022", "result": 0.268, "unit": "µM"}]}
{"molecule": "N[C@H](C(=O)O)c1ccc(C(=O)O)c(C(=O)O)c1", "note": "[DCPG, (S)-3,4-dicarboxyphenylglycine]", "values": [{"measurement": "effect on fEPSP slope", "setting": "SC-CA1 synapse", "result": "has no effect on fEPSP slope"}]}
{"molecule": "COc1cc(C(O)P(=O)(O)CC[C@H](N)C(=O)O)cc([N+](=O)[O-])c1O", "note": "(stereo partly drawn) [LSP1-2111, (2S)-2-amino-4-[hydroxy[hydroxy(4-hydroxy-3-methoxy-5-nitro-phenyl)methyl]phosphoryl]butanoic acid]", "values": [{"measurement": "effect on fEPSP slope", "setting": "SC-CA1 synapse", "result": "has no effect on fEPSP slope"}]}
{"molecule": "N[C@@H](CCP(=O)(O)C(O)c1ccc(OCC(=O)O)cc1)C(=O)O", "note": "(stereo partly drawn) [LSP4-2022, (2S)-2-amino-4-(((4-(carboxymethoxy)phenyl)(hydroxy)methyl)(hydroxy)phosphoryl)butanoic acid, reference compound]", "values": [{"measurement": "Fold ΔpKA vs. Glu (fold higher affinity than glutamate)", "setting": "human mGlu4; calcium", "result": 9, "unit": "fold"}, {"measurement": "fold lower affinity compared to glutamate", "setting": "rat mGlu8 [2]; calcium", "result": 10, "unit": "fold"}, {"measurement": "effect on paired-pulse ratio", "setting": "SC-CA1 synapse; 30 μM LSP4-2022 alone", "result": "causes an increase in paired-pulse ratio"}, {"measurement": "effect on fEPSP slope", "setting": "SC-CA1 synapse", "result": "causes a decrease in the fEPSP slope"}]}
